An excerpt weighted towards active compounds, which were near 3.7% of everything screened.
Kir21 block: inhibitors of mouse Kir2.1 inward-rectifier potassium channel | P35561 | HEK293-Kir2.1, FluxOR thallium flux fluorescence; hits give low values | B-score at 10 µM | actives 0.85% (n = 310,000);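 active = fluorescence ratio B-score at or below minus 3 SD of library scores, with starting-brightness B-score within 2 SD, cut at about -4.2 in these data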;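 note: channel flux triggered by added potassium and thallium sulfate stimulus; B-score of peak minus minimum fluorescence over baseline after thallium stimulus; more negative B-score means stronger Kir2.1 block with less thallium influx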
hERG protect: hERG (human) protection from proarrhythmic block | activation (rescue from dofetilide block), less the hit threshold, % at 10 µM | CHO-hERG, FluxOR thallium flux, dofetilide IC70 present | actives 0.51% (n = 310,000);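 active = activation above the mean of controls blocked by dofetilide plus 5 SD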;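 note: thallium influx through hERG after potassium depolarization seen as dye fluorescence rise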
KCNQ1 inh: inhibitors of human KCNQ1 potassium channel. P51787. CHO-K1 KCNQ1, FluxOR thallium flux fluorescence; hits give high values. B-score at 10 µM. actives 1.3% (n = 310,000). AID 2642;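 active = compounds whose thallium flux B-score, printed positive for inhibition, exceeds three library SD while starting fluorescence stays within three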;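 note: channel opened by potassium depolarization with thallium stimulus after 20 min compound exposure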
Target sequence (P51787 whole entry, looked up): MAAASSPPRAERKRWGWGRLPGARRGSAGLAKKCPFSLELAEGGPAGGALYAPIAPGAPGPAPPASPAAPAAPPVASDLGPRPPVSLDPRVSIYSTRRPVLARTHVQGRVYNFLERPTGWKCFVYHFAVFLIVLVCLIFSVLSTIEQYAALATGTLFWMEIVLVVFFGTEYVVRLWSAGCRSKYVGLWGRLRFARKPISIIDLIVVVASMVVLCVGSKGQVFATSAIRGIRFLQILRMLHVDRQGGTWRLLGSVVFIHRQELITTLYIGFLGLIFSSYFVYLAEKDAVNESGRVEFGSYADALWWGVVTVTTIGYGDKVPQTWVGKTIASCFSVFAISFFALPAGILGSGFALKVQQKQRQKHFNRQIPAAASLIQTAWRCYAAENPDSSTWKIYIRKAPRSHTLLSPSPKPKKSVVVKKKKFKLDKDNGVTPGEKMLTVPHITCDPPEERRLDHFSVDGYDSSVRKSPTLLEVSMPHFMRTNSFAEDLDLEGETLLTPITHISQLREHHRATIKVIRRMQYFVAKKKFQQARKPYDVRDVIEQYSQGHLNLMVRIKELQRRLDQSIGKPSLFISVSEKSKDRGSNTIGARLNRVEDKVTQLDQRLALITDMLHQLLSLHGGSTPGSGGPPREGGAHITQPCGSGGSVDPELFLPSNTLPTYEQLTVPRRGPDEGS
KCNK3 inh: human KCNK3 channel inhibition, primary screen | O14649 | CHO-KCNK3 thallium flux, FluxOR fluorescence; hits give low values | B-score at 10 µM | actives 0.84% (n = 340,000);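 active = B-score under library mean minus 4 SD, starting fluorescence ratio at most library mean plus 5 SD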;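 note: more negative B-score means stronger inhibition of thallium flux through KCNK3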
KCNK9 block: inhibitors of human KCNK9 two-pore domain potassium channel | B-score at 10 µM | actives 1.2% (n = 310,000) | Q9NPC2 | HEK293 KCNK9, FluxOR thallium flux fluorescence; hits give low values;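 active = ratio B-score over 3 SD below the library mean, with starting fluorescence within 5 SD of its mean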;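 note: negative B-score means less thallium flux so channel inhibition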
KCNQ1 pot: human KCNQ1 channel potentiation or activation; actives 0.35% (n = 310,000); CHO-K1 KCNQ1, thallium flux FluxOR fluorescence; hits give high values; AID 2648; B-score at 10 µM; P51787;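 active = fluorescence ratio B-score, a plate-corrected score, at least three library SD, with initial intensity B-score within 5 SD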
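Material: CHO-K1 cells stably expressing KCNQ1. Medium: assay buffer for compound exposure, DMSO matched across wells. Reagent: K+/Tl+ depolarizing stimulus. Compound dosing: single-concentration screen. Times: 37 °C overnight plating, 90-min dark dye load, 20-min compound pretreatment. Technique: FluxOR Tl+ flux fluorescence.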
The depositor's hits bear a star; i = inactive; . = no result given.

SMILES | Kir21 block | hERG protect | KCNQ1 inh | KCNK3 inh | KCNK9 block | KCNQ1 pot
CCn1c2ccccc2c2cc(NC(=O)COc3ccccc3)ccc21 | 0.13 | 5.4* | i | i | i | i
Cc1ccc2nc(/C(C#N)=C\c3cc(C)n(-c4cccc([N+](=O)[O-])c4)c3C)[nH]c2c1 | -1.3 | -12 | 8* | i | i | i
COc1ccc2nc(NC(=S)NC(=O)c3ccco3)sc2c1 | -0.16 | 31* | i | i | i | 25*
O=C(CNCc1ccc(F)cc1)Nc1cc(S(=O)(=O)N2CCOCC2)ccc1Cl | . | . | . | i | . | .
O=C(NC(=S)N1CCN(c2ccc(Cl)cc2[N+](=O)[O-])CC1)c1cccs1 | -0.51 | 6.3* | i | i | i | 20*
CCn1c(SCC(=O)Nc2nc3ccc(C)cc3s2)nc2c(c1=O)SC(C)C2 (centres undefined) | -0.06 | -9 | i | -11* | i | i
O=C(N/N=C\c1cc([N+](=O)[O-])ccc1N1CCCC1)c1ccccn1 | 0.38 | -5 | i | i | i | i
CCOc1ccccc1NC(=O)NNC(=O)c1ccc2ccccc2c1 | -0.31 | -6 | i | i | i | i
OCCN=C1CCCc2c1[nH]c1ccc(Br)cc21 | 0.77 | -10 | i | i | i | i
O=C(NC1CCN(Cc2ccccc2)CC1)c1cccc(Br)c1 | -4.6* | -11 | i | i | i | i
CC(=O)N1c2ccc(S(=O)(=O)NCC3CCC(C(=O)N4CCCC(C)C4)CC3)cc2CC1C (centres undefined) | 2.2 | -7 | i | i | i | i
Cc1ccc(C(=O)NC(C)C2CC3CCC2C3)cc1 (centres undefined) | 0.52 | -8 | i | i | i | i
CC(=O)Nc1ccc(C23CC4CC(CC(C4)C2)C3)cc1 | -0.1 | -13 | i | i | i | i
Nc1ncnc(Nc2ccccc2Oc2ccccc2)n1 | . | . | . | i | . | .
Cc1c(C(=O)Nc2cc(F)cc(F)c2)cnn1-c1ccccc1 | 0.91 | -3 | i | i | i | i
O=C(Nc1cccc(-c2cccc(Cl)c2)c1)C1CCN(Cc2ccc(CO)o2)CC1 | -6.1* | -31 | i | i | i | i
CC1=NN(c2ccccc2)C(=O)/C1=C/c1c(O)n(-c2ccc(F)c(Cl)c2)[nH]c1=O | -2.4 | -27 | i | . | i | 12*
COc1ccc(OC)c(S(=O)(=O)N2CCN(c3ccccc3)CC2)c1 | -0.26 | -11 | i | i | i | i
Cc1ccc(/C=c2/sc3n(c2=O)CCCN=3)o1 | -1.6 | -14 | 6* | i | i | i
Cc1cccn2c(=O)nc(SCC(=O)NCc3ccc(F)cc3)nc12 | 0.39 | -11 | i | i | i | i
CC(=O)NC(=S)Nc1ccc(S(=O)(=O)N(C)Cc2ccccc2)cc1 | 1.3 | -8 | i | i | i | i
Cc1ccc(O)c(C(=O)CC(=O)c2ccccc2Cl)c1 | 1.7 | 45* | i | i | i | 13*
Cc1ccc(C(=O)Nc2nc(-c3ccccc3)c(-c3ccccc3)o2)cc1 | -0.28 | -1 | i | i | i | 40*
FC(F)(F)c1cccc(NC(=S)Nc2ccc(Cl)c(Cl)c2)c1 | -0.11 | -26 | 7* | i | i | i
Cc1nc(-c2nc(-c3c(C(=O)NNC(=O)c4ccc(Cl)cc4)noc3C)cs2)cs1 | -0.11 | 3 | i | i | i | 17*
SMILES | Kir21 block | hERG protect | KCNQ1 inh | KCNK3 inh | KCNK9 block | KCNQ1 pot
Cc1ccc(-c2n[nH]c(=S)nc2-c2ccc(C)cc2)cc1 | -0.46 | 6.7* | i | i | i | i
CCOc1ccccc1NC(=S)NCc1ccco1 | 0.02 | -12 | i | i | i | i
Cc1cc(NC(=O)COC(=O)C2CSC3(C)CCC(=O)N23)ccc1Br (centres undefined) | . | . | . | i | . | .
Cc1ccccc1OCc1nc2ccccc2c(=O)n1/N=C/c1ccco1 | -0.07 | -5 | i | i | -6.9* | i
CN(C)c1ccc(C=c2c3ccccc3n3c2cc(-c2ccccc2)[n+]3C)cc1 | . | . | . | -15* | . | .
COC(=O)C1CCN(C(=O)c2cc(-c3ccc(Cl)s3)nc3ccccc23)CC1 | . | . | . | -9.1* | . | .
CCOC(=O)Nc1c(O)ccc2oc(C)c(-c3ccccc3)c12 | -15* | -7 | i | i | i | i
CCn1c(C(=O)N2CCCC(C(=O)NCCc3ccc(C)cc3)C2)cc2sccc21 (centres undefined) | . | . | . | i | . | .
COc1cc(CN(C)CC2CCCN(CCc3cccc(C(F)(F)F)c3)C2)ccc1O (centres undefined) | -1.2 | -7 | i | i | i | i
Cc1noc(C)c1C(=O)N(C)CC(=O)Nc1ccc(F)c(F)c1F | 1.6 | -8 | i | i | i | i
COc1cccc(OC)c1C(=O)N1CCN(S(=O)(=O)c2ccc(C)cc2)CC1 | 1.7 | -6 | i | i | i | i
COc1ccc(CCNC(=O)Cn2cccc2C(=O)c2ccccc2C)cc1OC | -5* | -8 | i | i | i | i
Oc1c(C=C2N=c3ccccc3=N2)sc(=S)n1-c1ccccc1 | 0.78 | -8 | i | i | i | i
Cc1sc2ncnc(SCC(=O)c3ccc(O)cc3O)c2c1C | 0.55 | 1 | i | i | i | 8*
O=C(c1ccco1)N1CCN(C(=O)c2cc3sccc3n2Cc2ccccc2)CC1 | -0.01 | -19 | i | i | i | i
O=C(c1ccc(Cl)nc1)N1CCN(S(=O)(=O)c2ccccc2)CC1 | 0.26 | -8 | i | i | i | i
COC(=O)C1CCN(C(=O)c2cc(S(=O)(=O)N3CCCCC3)ccc2Cl)CC1 | . | . | . | i | . | .
Cc1cc(S(=O)(=O)N2CCN=C2c2ccccc2)ccc1F | -4.7* | -7 | i | i | i | i
Cc1c(O)ccc(/C(Cc2ccc3ccccc3n2)=N\N)c1O | 0.36 | -8 | i | i | -7.9* | i
CCOC(=O)N1CCN(C(=O)CCN2C(=O)/C(=C\c3ccccc3OC)SC2=S)CC1 | -0.06 | -10 | i | i | i | i
O=C(N/N=C/c1ccccn1)c1cc(-c2ccc(Br)cc2)nc2ccccc12 | 1.5 | -1 | i | i | i | 14*

Bioassay records deposited in PubChem by Johns Hopkins Ion Channel Center.
